Experiment: Toxicity liver stage against HepG2, at 10uM
Assay type: cell-based
Design: test concentration 10 uM, cell line HepG2-A16-CD81EGFP
Settings: human, HepG2-A16-CD81EGFP cells; read-out: INHIBITION
Procedure, shortened: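 Uninfected HepG2-A16-CD81EGFP cells, 3 × 10^3 per well, 1536-well, plated on prespotted compound at 10 μM final, parasite-free screening media added to match infected plates; puromycin 10 μM positive, DMSO 0.5% negative; run in parallel with 48 h PbLuc assay at 37 °C, 5% CO2; viability by CellTiter-Glo luminescence, normalized to controls.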

In order of rising cytotoxicity at 10 µM:
1. Cn1nc(CN2CCCC2)c2c1CN(C(=O)c1ccncc1F)CC2  -154%
2. O=C(c1cnccn1)N1CCC2(CCCN(Cc3ccoc3)C2)C1 (stereo unspecified)  -139%
3. COc1cccc(CC(=O)N2Cc3nccn3CC(CN(C)C)C2)c1 (stereo unspecified)  -135%
4. Cc1nc(CNc2nc3c(s2)c(C)nn3C)cs1  -109%
5. Cc1noc(C)c1CNCC1Cn2nncc2CO1 (stereo unspecified)  -101%
6. CN(C)CCN1CC[C@@H]2[C@@H]1CCN2C(=O)c1cccc(Cl)c1  -84%
7. Cn1ncc2c1C(COCC1CC1)CN(CC1CC1)C2 (stereo unspecified)  -78.5%
8. O=C(NC[C@H]1OC[C@@H](NC2CCC(F)(F)CC2)[C@@H]1O)C1CCCC1  -77.9%
9. Cc1nc(CN2C[C@@H]3CN(C(=O)c4ccco4)C[C@@H]3C2=O)cs1  -77.7%
10. CCn1c(C)nnc1SCCNC(=O)c1cccc2ccnn12  -54.6%
11. CCN(Cc1ccncc1)c1nc(C)nc2oc(C)nc12  -50.6%
12. O=C(c1ccsc1)N1CCN(CC(O)c2cccc(F)c2)CC1 (stereo unspecified)  -46.7%
13. N[C@H]1CN(C(=O)c2cnc3cc(Cl)ccc3c2O)C[C@@H]1C1CC1  -44.1%
14. CCc1nnc(CN2CCC(C3CCCCCN3C(C)=O)CC2)o1 (stereo unspecified)  -43%
15. COc1cccc2c1OCC(C(=O)NCCc1nc3c(s1)CCC3)C2 (stereo unspecified)  -39.6%
16. CCCN(CC1COc2ccccc2O1)C(=O)CCN1C(=O)CCC1=O (stereo unspecified)  -37%
17. Cc1nc(CNC(=O)Nc2ccc3c(ccn3CCN(C)C)c2)no1  -21.8%
18. Cc1nc(C2CCCN(C(=O)c3cc(Cl)c[nH]3)C2)sc1C (stereo unspecified)  -21.5%
19. CC(=O)Nc1nc(C(=O)N2CCCC2c2noc(C(C)C)n2)cs1 (stereo unspecified)  -20.1%
20. Cc1nc(C)n(C2CCCN(C(=O)c3c[nH]c(C(C)C)n3)C2)n1 (stereo unspecified)  -19.9%
21. CCn1ccnc1CN1CCCC1c1noc(C2CC2)n1 (stereo unspecified)  -17.4%
22. CSCC(CCO)NC(=O)Nc1cc(C)ccc1C (stereo unspecified)  -17%
23. CC(C(=O)NCc1cn2cc(Br)ccc2n1)S(C)(=O)=O (stereo unspecified)  -16.4%
24. CC(C)c1cc(N2CCC3(CC2)CN(C)CCN3C)ncn1  -16.2%
25. CCC(=O)NC1CCN(c2cccc(OC(F)(F)F)c2)C1=O (stereo unspecified)  -11.5%
26. CN(CC1Cc2ccccc2CN1C)C(=O)CSc1nccn1C (stereo unspecified)  -10.8%
27. CCc1cc(NC(=O)C(c2cccc(F)c2)N2CCOCC2)[nH]n1 (stereo unspecified)  -10.3%
28. CC(NCc1ccccc1Cl)c1ccc2[nH]c(=O)[nH]c2c1 (stereo unspecified)  -9.7%
29. N#Cc1ccc(CN2CCOCC2)cc1  -9.32%
30. CS(=O)(=O)N1CCC(C(=O)NCCCn2cc(Cl)cn2)CC1  -8.97%
31. CC(=O)c1cccc(NC(=O)CN2CCCCC2C(=O)N2CCCC2)c1 (stereo unspecified)  -8.82%
32. O=C(C1CCOCC1)N1C[C@H]2CNC[C@H]2C1  -8.58%
33. CCC(C)Oc1ccc(CNCCNC(C)=O)cc1OC (stereo unspecified)  -8.09%
34. CN(Cc1ccc([S+](C)[O-])cc1)c1ccccn1 (stereo unspecified)  -7%
35. CC(C(=O)N(C)C)N1CCc2onc(-c3cccc(F)c3)c2C1 (stereo unspecified)  -6.93%
36. c1ccc(OCc2noc(CN3CCN(C4CCCC4)CC3)n2)cc1  -6.66%
37. CSC(C)(C)CNC(=O)NC1CCN(CC=C(C)C)CC1  -6.45%
38. COCCc1noc(CN2CCCC(Cn3nc(C)nc3C)C2)n1 (stereo unspecified)  -6.41%
39. CCCn1ccnc1CN1CCC(O)(CN2CCCCC2)C1 (stereo unspecified)  -6.12%
40. CC(C)Oc1cccc(CN2CCC(C(C)N3CCOCC3)CC2)c1 (stereo unspecified)  -5.84%
41. Cn1ccnc1CN1CC[C@@H]2[C@@H](CCC(=O)N2CCc2c[nH]cn2)C1  -5.68%
42. O=C(CCCC1CCCC1)NS(=O)(=O)CC1CC1  -5.62%
43. Cc1ccc(C(=O)NCCNS(C)(=O)=O)c(=O)[nH]1  -5.3%
44. O=C(c1ccc2c(c1)CCC2)N1CCn2ncnc2C1  -5.26%
45. O=C(CCCn1cnc2ccccc2c1=O)Nc1nc[nH]n1  -4.84%
46. O=C(C1CCOCC1)N1CC[C@H]2[C@H]1CCN2c1nncs1  -4.78%
47. Cc1nn(C)c(C)c1OCC(=O)NCC(O)c1ccco1 (stereo unspecified)  -4.71%
48. O=C(CSc1ccccc1F)NS(=O)(=O)c1ccc2c(c1)OCCO2  -4.36%
49. CC(C)(C)CC(=O)NCCCn1cncn1  -4.34%
50. O=C(NCC1(O)COCCN(Cc2cccc(O)c2)C1)c1ccccn1 (stereo unspecified)  -4.29%
51. CCCC(=O)N(C)Cc1cccc(OC(C)C)c1  -4.24%
52. O=C(C1CC1)N1CCC(c2nc(-c3ccccc3)n[nH]2)CC1  -4.15%
53. COc1cccc(CCCN2CCC(N(C)S(C)(=O)=O)CC2)c1  -3.88%
54. COCC(c1cccc(C(F)(F)F)c1)N(C)C(=O)c1ccoc1 (stereo unspecified)  -3.84%
55. O=c1c2cccnc2cnn1CC(O)c1cccc(C(F)(F)F)c1 (stereo unspecified)  -3.67%
56. C[C@@H]1C[C@@H]2CCN(Cc3nccs3)C[C@H]2O1  -3.15%
57. Cc1cnn(Cc2cccc(OCC(N)=O)c2)c1  -2.84%
58. Cc1cc(C2CCCN(C(=O)c3cnn(C)c3)C2)ccn1 (stereo unspecified)  -2.83%
59. Cn1cccc1C(O)CNC(=O)COc1ccccc1F (stereo unspecified)  -2.54%
60. NCC1CN(C(=O)c2cccc(-n3cccn3)c2)CCO1 (stereo unspecified)  -1.56%
61. O=C(CN1CCCc2c(F)cc(Br)cc21)N1CCCC1  -1.26%
62. O=C(CCc1ccc(-n2cnnn2)cc1)Nc1nncs1  -1.14%
63. CC(NC(=O)c1csnn1)c1ccc(OCC2CC2)c(F)c1 (stereo unspecified)  -1%
64. COCC(=O)N1CCc2ccccc2C12CCNCC2  -0.602%
65. CCOc1ccc(NC(=O)NCC(C)(O)c2cccs2)cc1 (stereo unspecified)  -0.579%
66. Cc1ccc(CNC(=O)Nc2nnc(C)s2)cn1  -0.243%
67. Cc1nc2c(C)cccc2cc1C(=O)N1CCC2(CC1)NCCNC2=O  -0.0638%
68. Cc1nc(CN2CCO[C@H]3[C@@H](OCc4ccccn4)CC[C@@H]32)cs1  0.179%
69. Cc1cc(C2CCCN(C(=O)c3cnccn3)C2)ccn1 (stereo unspecified)  0.204%
70. CN(C)c1cccc(C(=O)Nc2ccn(CCc3ccncc3)n2)c1  0.209%
71. Cn1ccc(C(=O)N2CCC[C@]3(C[C@@H](OCc4ccccn4)CO3)C2)n1  0.333%
72. Cc1noc(C)c1CN1CCc2ncc(CN3CCCC3)n2CC1  0.78%
73. CN1C[C@@H](F)[C@@H](OCc2nc3ccccc3n2C)C1  0.876%
74. CCC(CNC(=O)c1ccccn1)N1CCc2ccccc2C1 (stereo unspecified)  1.02%
75. CC(=O)c1cn(CC(=O)N2CCC(O)(CO)CC2)c2ccccc12  1.13%
76. CCc1nc(C(=O)N2CCN(C)c3ccccc32)c[nH]1  1.16%
77. Cc1cccc(C)c1OC1CN(Cc2cnc(N3CCCC3)nc2)C1  1.35%
78. CCOc1ccc(C(=O)CCC(=O)N(C)Cc2cnccn2)cc1C  1.39%
79. CN1C(=O)CC2(CCN(S(=O)(=O)c3cccs3)CC2)c2ccccc21  1.86%
80. CNc1ncc(CN(C)Cc2cc(O)c3cc(F)ccc3n2)cn1  1.95%
81. COCCNC(=O)C[C@@H]1COC[C@H]2CN(Cc3cccnc3)C[C@@H]12  2.13%
82. O=C(CCN1CCCC1c1cccc2c1OCCO2)N1CCCCC1 (stereo unspecified)  2.43%
83. Cc1ncsc1CCCn1ccnc1-c1cc2n(n1)CCCNC2  3.28%
84. O=C(NCCCOCC1CCCO1)c1cccnc1N1CCOCC1 (stereo unspecified)  3.68%
85. COc1ccc(S(=O)(=O)N2CCC[C@@H]3CN(C(=O)C4CC4)C[C@@H]32)cc1F  3.75%
86. CC(C)c1ncc(Cl)c(C(=O)N2CCN(C3CC3)CC2)n1  3.78%
87. Cn1ccnc1CN1C(=O)CO[C@H]2CN(Cc3ccccc3O)C[C@H]21  4.22%
88. CC(C)(C)C(=O)N1CC(=O)N(Cc2ccco2)CC(O)C1 (stereo unspecified)  4.79%
89. CC(C)CNC(=O)c1ccc2nnc(C3CCN(S(C)(=O)=O)C3)n2c1 (stereo unspecified)  5.09%
90. Cc1nc(COCC2CN(C(N)=O)Cc3nccn3C2)cs1 (stereo unspecified)  5.3%
91. CN(CC(O)C(F)(F)F)C(=O)Nc1cccc(C(F)F)c1 (stereo unspecified)  5.46%
92. Cc1cc(-n2cccn2)ccc1CN1CCC(O)(CN2CCCCC2)C1 (stereo unspecified)  6.2%
93. Cc1ccccc1CN(CCN(C)C)Cc1ccc(S(C)(=O)=O)cc1  6.3%
94. CCC(C)c1noc(C2CCN(C(=O)Cn3nc(C)cc3C)CC2)n1 (stereo unspecified)  6.58%
95. CCn1cc2c(n1)CN(Cc1ccncc1)CC2COCC1CC1 (stereo unspecified)  6.59%
96. CC(=O)Nc1ncc(S(=O)(=O)Nc2ccccc2)s1  6.72%
97. Cc1cc2ccccc2n1CC(=O)Nc1ccnn1CC1CCOC1 (stereo unspecified)  7.77%
98. COCCN1CCC2(CC1)CC(c1ccccc1)C(=O)N2C (stereo unspecified)  7.91%
99. Cc1cc(C)n(C2CN(c3ncnc4c3CCNCC4)C2)n1  7.99%
100. CCCc1cc(C(=O)N2CCOC(c3nc(-c4cccs4)no3)C2)no1 (stereo unspecified)  8.37%
101. CC[C@H]1COCCN1C(=O)c1cnc(C(C)C)nc1C  8.51%
102. Cc1ncc(CNC(=O)N(C)Cc2ccc([S+](C)[O-])cc2)s1 (stereo unspecified)  9.35%
103. Cc1n[nH]cc1CNC1(c2ccc(F)cc2)CCCC1  9.56%
104. O=C1N(CCCc2ccccc2)CCCC1(O)CNCc1ccccc1 (stereo unspecified)  10.4%
105. CCNC(=O)N1CCC(n2ccc(C(F)(F)F)n2)CC1  10.5%
106. CCCc1nc(N2CCCC(CCOC)C2)c2cnn(C)c2n1 (stereo unspecified)  12.1%
107. O=C1C(N2CCN(c3ccc(O)cc3)CC2)CCN1C1CCOCC1 (stereo unspecified)  12.6%
108. COc1ccc(Br)c(C(=O)NCCNc2ccc(C(F)(F)F)cn2)c1  12.7%
109. CCCS(=O)(=O)N1CCC2(CC1)COCCN(C(C)=O)C2  15.9%
110. O=C(O)[C@H]1CCCN1CCOc1cccc(Cl)c1  17%
111. Cc1nn(CC(=O)Nc2cccc(F)c2)c(N)c1C#N  17.9%
